Reference: ChEMBL document CHEMBL1132464, “Specific nonpeptide photoprobes as tools for the structural study of the angiotensin II AT(1) receptor” (J Med Chem, 1999)

What was measured:
[1] = biological target: T1, Type-1 angiotensin II receptor A (Rattus norvegicus, UniProt P25095); test: The compound was evaluated for the inhibition of [125I]-Sar-AII binding to Angiotensin II receptor, type 1 from purified rat liver membranes.; format: cell membranes, Membrane
T1 sequence (P25095 whole entry): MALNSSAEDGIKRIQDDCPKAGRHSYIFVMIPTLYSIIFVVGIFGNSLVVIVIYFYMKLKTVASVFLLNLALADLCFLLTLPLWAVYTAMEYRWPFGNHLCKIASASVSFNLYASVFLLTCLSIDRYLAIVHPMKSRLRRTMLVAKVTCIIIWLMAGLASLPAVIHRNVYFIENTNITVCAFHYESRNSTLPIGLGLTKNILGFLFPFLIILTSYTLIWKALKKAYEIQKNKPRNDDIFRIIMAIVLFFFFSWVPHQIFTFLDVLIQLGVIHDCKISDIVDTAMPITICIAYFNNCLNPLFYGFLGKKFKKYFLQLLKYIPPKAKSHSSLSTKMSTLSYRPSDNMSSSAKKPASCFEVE
Procedure, shortened: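 Purified rat liver membranes (AT1 only), 10 μg protein/assay, competition against [125I]Sar1-AII tracer for 30 min at 30 °C in 50 mM phosphate pH 7.4, 5 mM MgCl2, 0.1 mg/mL bacitracin, 0.6% Me2SO, no BSA; triplicates; GF/C filtration; Ki via Ekins equation.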

[2] = biological target: T2, Type-1 angiotensin II receptor A (Rattus norvegicus) (UniProt P25095); test: The compound was evaluated for irreversible binding to [125I]Sar-AII in CHO cells expressing the Angiotensin II receptor, type 1 with UV irradiation.; format: cell-based
T2 sequence (whole entry): T1 sequence (P25095 whole entry)
Procedure, shortened: (§1)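 CHO cells stably expressing rat AT1A receptor in 24-well clusters; incubated 4 h at 4 °C in dark with photoactivatable ligand (nonpeptide 50 or 10 nM; peptide azido probe 10 nM) in PBS pH 7.4, 5 mM MgCl2, 0.1 mg/mL bacitracin; washed, irradiated or not 5 min at 0 °C, 254 nm; two 30-min 30 °C dissociation incubations; remaining sites titrated with 5 nM [125I]Sar1-AII, 2 h, 4 °C; % of control, triplicates.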

[3] = biological target: T2, Type-1 angiotensin II receptor A (Rattus norvegicus); test: The compound was evaluated for irreversible binding to [125I]Sar-AII in CHO cells expressing the Angiotensin II receptor, type 1 without UV irradiation.; format: cell-based; procedure, shortened: as §1
Oryctolagus cuniculus = species: Oryctolagus cuniculus; test: The compound was evaluated for the inhibition of AII-induced contraction in the rabbit aorta strips.; format: functional
Procedure, shortened: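 Rabbit aortic rings (4 mm) in 37 °C organ baths, Krebs-Henseleit gassed O2/CO2 95/5, passive tension 2 g, isometric tension recorded; three to five antagonist concentrations, one per ring, against 3 nM AII contraction; IC50 = concentration halving AII response; mean of six experiments.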

[4] = biological target: T1, Type-1 angiotensin II receptor A; test: The compound was evaluated for the direct binding of tritiated compound to the recombinant Angiotensin II receptor, type 1 stably expressed in CHO cells.; format: cell-based
Procedure, shortened: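 Intact CHO cells stably expressing rat AT1A, grown to confluence (~5 × 10^5 cells/well), incubated 4 h at 4 °C with graded tritiated ligand in PBS pH 7.4, 5 mM MgCl2, 0.1 mg/mL bacitracin, 0.6% Me2SO; nonspecific binding with excess Sar1-AII or unlabeled nonpeptide; ice-cold washes, NaOH lysis, scintillation counting; Kd by Scatchard analysis, mean of four experiments.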

Q: With `CCCCc1ncc(CNc2ccccc2C(=O)O)n1Cc1ccc(C(=O)NS(=O)(=O)c2ccccc2N=[N+]=[N-])cc1` as the molecule, how does the Ki [1] read?
A: 1.5 nM

Q: What about the Control [2] of the same molecule?
A: 55%

Q: And the Control [3]?
A: 50%

Q: And the IC50 (Oryctolagus cuniculus)?
A: 3.5 nM

Q: Which results are given for `CCCCc1ncc(CNc2ccccc2C(=O)O)n1Cc1ccc(C(=O)O)cc1`?
A: Ki [1]: 12.1 nM; IC50 (Oryctolagus cuniculus): 3.6 nM

Q: With `[3H]c1ccc(S(=O)(=O)NC(=O)c2ccc(Cn3c(CNc4ccccc4C(=O)O)cnc3CCCC)cc2)c(Cl)c1` as the molecule, how does the Kd [4] read?
A: 1.3 nM

Q: `CCCCc1ncc(CNc2ccccc2C(=O)O)n1Cc1ccc(C(=O)NS(=O)(=O)c2ccccc2Cl)cc1` was tested. Which Ki [1] did it give?
A: 2.5 nM

Q: What about the IC50 (Oryctolagus cuniculus) of the same molecule?
A: 0.8 nM

Q: What does the source list for `CCCCc1ncc(CNc2cc(N=[N+]=[N-])ccc2C(=O)O)n1Cc1ccc(C(=O)O)cc1`?
A: Ki [1]: 22 nM; Control [2]: 64%; Control [3]: 91%; IC50 (Oryctolagus cuniculus): 6.3 nM

Q: For `[3H]c1nc(CCCC)n(Cc2ccc(C(=O)O)cc2)c1CNc1ccccc1C(=O)O`, which Kd [4] is on record?
A: 3.5 nM

Q: Which Kd [4] does the source give for `[3H]c1nc(CCCC)n(Cc2ccc(C(=O)O)cc2)c1C([3H])Nc1cc(N=[N+]=[N-])ccc1C(=O)O` (stereo not given) here?
A: 11.8 nM
